# Laboratory results as given in ChEMBL document CHEMBL4270489, “Synthesis and in vitro and in vivo antitumour activity study of 11-hydroxyl esterified bergenin/cinnamic acid hybrids” (Eur J Med Chem, 2017).
# Active and inactive are the calls of the source. No cut-off for these calls is given here.
# Tests used:
# HepG2 [1] = assay: Induction of apoptosis in human HepG2 cells assessed as reduction in pro-caspase-3 protein expression at 1 to 8 umol/L incubated for 12 to 48 hrs by Western blot analysis; format: functional, cell-based
# How it was run: (§1)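 Western blot. HepG2 cells were seeded at 5×10⁵/well with compound in 10% FBS at 37°C: 1, 2, 4 or 8 μM for 24 h, or 4 μmol/L over a time course. The vehicle was 0.5% DMSO. Cleared lysates were quantified by BCA and run on 10% SDS-PAGE, then transferred to PVDF. Membranes were blocked in 5% milk/TBST with primary antibodies at 1:2000 at 4°C, HRP secondary at 1:2000 for 2 h, and ECL detection. GAPDH served as loading control.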
# MCF7 = assay: Antiproliferative activity against human MCF7 cells incubated for 48 to 72 hrs by MTT assay; format: functional, cell-based
# How it was run: (§2)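 MTT assay. Cells were grown in DMEM with 10% heat-inactivated FBS at 37°C under 5% CO₂. They were seeded at 5000/well in 5% FBS DMEM for 24 h, then given compound in DMSO at 0.1, 1, 10 and 100 µmol/L for 72 h (the table footnote says 48 h). MTT was added for 4 h, formazan was dissolved in DMSO and read at 570 nm. IC₅₀ was from ≥3 independent runs; >100 μM was given if 50% inhibition was not reached.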
# HepG2 [2] = assay: Induction of apoptosis in human HepG2 cells assessed as reduction in pro-caspase-9 protein expression at 1 to 8 umol/L incubated for 12 to 48 hrs by Western blot analysis; format: functional, cell-based; how it was run: as §1
# Mus musculus [3] = assay: Toxicity in Swiss mouse xenografted with […] assessed as effect on thymus index at 15 to 30 mg/kg, ip dosed every day for 14 days; format: organism-based; details: in vivo, 336 h
# How it was run: (§3)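 Female Swiss mice (20-22 g) bearing subcutaneous […] (3×10⁶ cells, right flank) were dosed intraperitoneally daily with saline, 15 or 30 mg/kg, or 5-FU 20 mg/kg (n = 6) and killed on day 14. Body weight was recorded daily. Thymus and spleen indexes were calculated as organ weight divided by final body weight. Mean ± S.E.M.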
# HepG2 [4] = assay: Induction of apoptosis in human HepG2 cells assessed as reduction in Bcl2 protein expression at 1 to 8 umol/L incubated for 12 to 48 hrs by Western blot analysis; format: functional, cell-based; how it was run: as §1
# HepG2 [5] = assay: Induction of apoptosis in human HepG2 cells assessed as reduction in Bcl-XL protein expression at 1 to 8 umol/L incubated for 12 to 48 hrs by Western blot analysis; format: functional, cell-based; how it was run: as §1
# HepG2 [6] = assay: Induction of cell cycle arrest in human HepG2 cells assessed as accumulation at G2/M phase at 2 umol/L incubated for 24 hrs by propidium iodide staining based flow cytometry (reference value: 10.41%); format: functional
# HepG2 [7] = assay: Induction of apoptosis in human HepG2 cells assessed as reduction in Akt protein expression at 1 to 8 umol/L incubated for 12 to 48 hrs by Western blot analysis; format: functional, cell-based; how it was run: as §1
# HepG2 [8] = assay: Antiproliferative activity against human HepG2 cells incubated for 48 to 72 hrs by MTT assay; format: functional, cell-based; how it was run: as §2
# HepG2 [9] = assay: Induction of apoptosis in human HepG2 cells at 4 umol/L incubated for 24 hrs by Annexin V-FITC/propidium iodide staining based flow cytometry (reference value: 1.96%); format: functional
# HepG2 [10] = assay: Induction of apoptosis in human HepG2 cells at 2 umol/L incubated for 24 hrs by Annexin V-FITC/propidium iodide staining based flow cytometry (reference value: 1.96%); format: functional
# Heps (mouse) [11] = assay: Antitumour activity against murine HepS cells xenografted in Swiss mouse assessed as inhibition of tumor growth at 30 mg/kg, ip dosed every day for 14 days; details: 336 h, read-out: TGI
# HepG2 [12] = assay: Induction of apoptosis in human HepG2 cells incubated for 24 hrs by Annexin V-FITC/propidium iodide staining based flow cytometry (reference value: 1.96%); format: functional, cell-based
# HepG2 [13] = assay: Induction of cell cycle arrest in human HepG2 cells assessed as accumulation at S phase at 2 umol/L incubated for 12 hrs by propidium iodide staining based flow cytometry (reference value: 25.28%); format: functional
# HepG2 [14] = assay: Induction of cell cycle arrest in human HepG2 cells assessed as accumulation at S phase at 2 umol/L incubated for 24 hrs by propidium iodide staining based flow cytometry (reference value: 25.28%); format: functional
# HepG2 [15] = assay: Induction of apoptosis in human HepG2 cells assessed as increase in p53 protein expression at 1 to 8 umol/L incubated for 12 to 48 hrs by Western blot analysis
# Mus musculus [16] = assay: Toxicity in Swiss mouse xenografted with […] assessed as effect on spleen index at 15 to 30 mg/kg, ip dosed every day for 14 days; format: organism-based; details: in vivo, 336 h; how it was run: as §3
# HepG2 [17] = assay: Induction of cell cycle arrest in human HepG2 cells assessed as accumulation at G2/M phase at 2 umol/L incubated for 12 hrs by propidium iodide staining based flow cytometry (reference value: 10.41%); format: functional
# HepG2 [18] = assay: Induction of apoptosis in human HepG2 cells assessed as increase in Bax protein expression by Western blot analysis; format: functional, cell-based; how it was run: as §1
# A549 = assay: Antiproliferative activity against human A549 cells incubated for 48 to 72 hrs by MTT assay; format: functional, cell-based; how it was run: as §2
# HepG2 [19] = assay: Induction of apoptosis in human HepG2 cells assessed as reduction in Bcl2 protein expression by Western blot analysis; format: functional, cell-based; how it was run: as §1
# HepG2 [20] = assay: Induction of apoptosis in human HepG2 cells at 1 umol/L incubated for 24 hrs by Annexin V-FITC/propidium iodide staining based flow cytometry (reference value: 1.96%); format: functional
# SGC-7901 = assay: Antiproliferative activity against human SGC7901 cells incubated for 48 to 72 hrs by MTT assay; format: functional, cell-based; how it was run: as §2
# HepG2 [21] = assay: Induction of cell cycle arrest in human HepG2 cells assessed as accumulation at G0/G1 phase at 2 umol/L incubated for 24 hrs by propidium iodide staining based flow cytometry (reference value: 64.31%); format: functional
# HepG2 [22] = assay: Induction of cell cycle arrest in human HepG2 cells assessed as accumulation at G0/G1 phase at 2 umol/L incubated for 12 hrs by propidium iodide staining based flow cytometry (reference value: 64.31%); format: functional
# Mus musculus [23] = assay: Toxicity in Swiss mouse xenografted with […] assessed as increase in body weight at 15 mg/kg, ip dosed every day for 14 days; format: organism-based; details: in vivo, 336 h; how it was run: as §3
# Heps (mouse) [24] = assay: Antitumour activity against murine HepS cells xenografted in Swiss mouse assessed as reduction in tumor size at 15 to 30 mg/kg, ip dosed every day for 14 days
# Heps (mouse) [25] = assay: Antitumour activity against murine HepS cells xenografted in Swiss mouse assessed as reduction in tumor weight at 15 to 30 mg/kg, ip dosed every day for 14 days
# HepG2 [26] = assay: Induction of apoptosis in human HepG2 cells assessed as reduction in Bcl-XL protein expression by Western blot analysis; format: functional, cell-based; how it was run: as §1
# PC-3 = assay: Antiproliferative activity against human PC3 cells incubated for 48 to 72 hrs by MTT assay; format: functional, cell-based; how it was run: as §2
# Heps (mouse) [27] = assay: Antitumour activity against murine HepS cells xenografted in Swiss mouse assessed as inhibition of tumor growth at 15 mg/kg, ip dosed every day for 14 days; details: 336 h, read-out: TGI
smiles,measurement,setting,value
COc1c(O)cc2c(c1O)[C@@H]1O[C@H](COC(=O)/C=C/c3ccc(C#N)cc3)[C@@H](O)[C@H](O)[C@H]1OC2=O,Activity,HepG2 [1],Active
same,IC50,MCF7,7.34 µM
same,Activity,HepG2 [2],Active
same,Activity,Mus musculus [3],Non-Toxic
same,Activity,HepG2 [4],Active
same,Activity,HepG2 [5],Active
same,Activity,HepG2 [6],28.93%
same,Activity,HepG2 [7],Active
same,IC50,HepG2 [8],5.23 µM
same,Activity,HepG2 [9],20.68%
same,Activity,HepG2 [10],10.68%
same,inhibition in vivo at 30 mg/kg,Heps (mouse) [11],61%
same,Activity,HepG2 [12],Dose-dependent effect
same,Activity,HepG2 [13],28.43%
same,Activity,HepG2 [14],19.92%
same,Activity,HepG2 [15],Active
same,Activity,Mus musculus [16],Non-Toxic
same,Activity,HepG2 [17],13.93%
same,Activity,HepG2 [18],Dose-dependent effect
same,IC50,A549,10.7 µM
same,Activity,HepG2 [19],Dose-dependent effect
same,Activity,HepG2 [20],5.58%
same,IC50,SGC-7901,8.32 µM
same,Activity,HepG2 [21],51.15%
same,Activity,HepG2 [22],57.64%
same,Activity,Mus musculus [23],Non-Toxic
same,Activity,Heps (mouse) [24],Dose-dependent effect
same,Activity,Heps (mouse) [25],Dose-dependent effect
same,Activity,HepG2 [26],Dose-dependent effect
same,IC50,PC-3,27 µM
same,inhibition in vivo at 15 mg/kg,Heps (mouse) [27],45.4%
